How the values were obtained:
Format in all cases: functional
Mus musculus [1] = test: Analgesic activity in Swiss mouse assessed as increase in reaction time at 20 mg/kg, po after 30 mins by Eddy's hot plate technique
Procedure, shortened: (§1)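 Swiss mice of either sex, 25–35 g, placed one at a time on a hot plate held at 55 °C. End point is paw licking or jumping, whichever comes first, with a 15 s cut-off to avoid paw injury. Reaction time is recorded and reported as percent increase in reaction time.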

Mus musculus [2] = test: Analgesic activity in Swiss mouse assessed as increase in reaction time at 20 mg/kg, po after 60 mins by Eddy's hot plate technique; procedure, shortened: as §1
Mus musculus [3] = test: Analgesic activity in Swiss mouse assessed as increase in reaction time at 20 mg/kg, po after 90 mins by Eddy's hot plate technique; procedure, shortened: as §1
Candida albicans [4] = test: Antifungal activity against Candida albicans at 10 ug/ml by paper disc method; conditions: read-out: IZ
Candida albicans [5] = test: Antifungal activity against Candida albicans at 20 ug/ml by paper disc method; conditions: read-out: IZ
Candida albicans [6] = test: Antifungal activity against Candida albicans at 30 ug/ml by paper disc method; conditions: read-out: IZ
Aspergillus niger [7] = test: Antifungal activity against Aspergillus niger at 10 ug/ml by paper disc method; conditions: read-out: IZ
Aspergillus niger [8] = test: Antifungal activity against Aspergillus niger at 20 ug/ml by paper disc method; conditions: read-out: IZ
Aspergillus niger [9] = test: Antifungal activity against Aspergillus niger at 30 ug/ml by paper disc method; conditions: read-out: IZ
Escherichia coli [10] = test: Antibacterial activity against Escherichia coli at 10 ug/ml by agar plate diffusion technique; conditions: read-out: IZ
Escherichia coli [11] = test: Antibacterial activity against Escherichia coli at 20 ug/ml by agar plate diffusion technique; conditions: read-out: IZ
Escherichia coli [12] = test: Antibacterial activity against Escherichia coli at 30 ug/ml by agar plate diffusion technique; conditions: read-out: IZ
Pseudomonas aeruginosa [13] = test: Antibacterial activity against Pseudomonas aeruginosa at 10 ug/ml by agar plate diffusion technique; conditions: read-out: IZ
Pseudomonas aeruginosa [14] = test: Antibacterial activity against Pseudomonas aeruginosa at 20 ug/ml by agar plate diffusion technique; conditions: read-out: IZ
Pseudomonas aeruginosa [15] = test: Antibacterial activity against Pseudomonas aeruginosa at 30 ug/ml by agar plate diffusion technique; conditions: read-out: IZ
Bacillus subtilis [16] = test: Antibacterial activity against Bacillus subtilis at 10 ug/ml by agar plate diffusion technique; conditions: read-out: IZ
Bacillus subtilis [17] = test: Antibacterial activity against Bacillus subtilis at 20 ug/ml by agar plate diffusion technique; conditions: read-out: IZ
Bacillus subtilis [18] = test: Antibacterial activity against Bacillus subtilis at 30 ug/ml by agar plate diffusion technique; conditions: read-out: IZ
Staphylococcus aureus [19] = test: Antibacterial activity against Staphylococcus aureus at 10 ug/ml by agar plate diffusion technique; conditions: read-out: IZ
Staphylococcus aureus [20] = test: Antibacterial activity against Staphylococcus aureus at 20 ug/ml by agar plate diffusion technique; conditions: read-out: IZ
Staphylococcus aureus [21] = test: Antibacterial activity against Staphylococcus aureus at 30 ug/ml by agar plate diffusion technique; conditions: read-out: IZ
Rattus norvegicus [22] = test: Antiinflammatory activity in Wistar Albino rat assessed as inhibition of carrageenan-induced paw oedema at 20 mg/kg after 1 hr relative to control
Procedure, shortened: (§2)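 Wistar albino rats, 150–200 g, six per group, dosed orally with a 20 mg/kg suspension; control gets 0.1 ml 1% gum acacia. After 30 min, 0.1 ml 1% carrageenan in saline is injected subplantar into the right hind paw. Paw volume is read by plethysmograph at 0–4 h. Inhibition = 100(1 − Vtest/Vcontrol) on mean volume increase.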

Rattus norvegicus [23] = test: Antiinflammatory activity in Wistar Albino rat assessed as inhibition of carrageenan-induced paw oedema at 20 mg/kg after 2 hrs relative to control; procedure, shortened: as §2
Rattus norvegicus [24] = test: Antiinflammatory activity in Wistar Albino rat assessed as inhibition of carrageenan-induced paw oedema at 20 mg/kg after 3 hrs relative to control; procedure, shortened: as §2
Rattus norvegicus [25] = test: Antiinflammatory activity in Wistar Albino rat assessed as inhibition of carrageenan-induced paw oedema at 20 mg/kg after 4 hrs relative to control; procedure, shortened: as §2

Row | SMILES | Activity (Mus musculus [1]) | Activity (Mus musculus [2]) | Activity (Mus musculus [3]) | zone of inhibition at 10 µg/mL (Candida albicans [4]) | zone of inhibition at 20 µg/mL (Candida albicans [5]) | zone of inhibition at 30 µg/mL (Candida albicans [6]) | zone of inhibition at 10 µg/mL (Aspergillus niger [7]) | zone of inhibition at 20 µg/mL (Aspergillus niger [8]) | zone of inhibition at 30 µg/mL (Aspergillus niger [9]) | zone of inhibition at 10 µg/mL (Escherichia coli [10]) | zone of inhibition at 20 µg/mL (Escherichia coli [11]) | zone of inhibition at 30 µg/mL (Escherichia coli [12]) | zone of inhibition at 10 µg/mL (Pseudomonas aeruginosa [13]) | zone of inhibition at 20 µg/mL (Pseudomonas aeruginosa [14]) | zone of inhibition at 30 µg/mL (Pseudomonas aeruginosa [15]) | zone of inhibition at 10 µg/mL (Bacillus subtilis [16]) | zone of inhibition at 20 µg/mL (Bacillus subtilis [17]) | zone of inhibition at 30 µg/mL (Bacillus subtilis [18]) | zone of inhibition at 10 µg/mL (Staphylococcus aureus [19]) | zone of inhibition at 20 µg/mL (Staphylococcus aureus [20]) | other results
1 | COc1ccc(Cc2nnc3sc(Cc4c[nH]c5ccccc45)nn23)cc1OC | 13.16% | 25% | 31.88% | 4.1 mm | 7.46 mm | 10.2 mm | 5.24 mm | 9.62 mm | 11.1 mm | 4.9 mm | 8.22 mm | 12.5 mm | 4.25 mm | 8.23 mm | 12.4 mm | 4.33 mm | 7.32 mm | 12.7 mm | 4.59 mm | 7.38 mm | zone of inhibition at 30 µg/mL (Staphylococcus aureus [21]): 12.2 mm; inhibition in vivo at 20 mg/kg (Rattus norvegicus [22]): 16.1%; inhibition in vivo at 20 mg/kg (Rattus norvegicus [23]): 26.8%; inhibition in vivo at 20 mg/kg (Rattus norvegicus [24]): 28.3%; inhibition in vivo at 20 mg/kg (Rattus norvegicus [25]): 28.5%
2 | COc1ccc(Cl)c(-c2nnc3sc(Cc4c[nH]c5ccc(OC)cc45)nn23)c1 | 13.69% | 23.76% | 31.48% | 5.44 mm | 9.2 mm | 11.2 mm | 5.38 mm | 10.1 mm | 12.2 mm | 5.1 mm | 8.39 mm | 13.2 mm | 4.83 mm | 9.18 mm | 12.8 mm | 4.76 mm | 8.79 mm | 13.2 mm | 4.58 mm | 8.52 mm | zone of inhibition at 30 µg/mL (Staphylococcus aureus [21]): 13.7 mm; inhibition in vivo at 20 mg/kg (Rattus norvegicus [22]): 6.1%; inhibition in vivo at 20 mg/kg (Rattus norvegicus [23]): 14.4%; inhibition in vivo at 20 mg/kg (Rattus norvegicus [24]): 21.4%; inhibition in vivo at 20 mg/kg (Rattus norvegicus [25]): 33.9%
3 | COc1ccc2[nH]cc(Cc3nn4c(Cc5ccc(OC)c(OC)c5)nnc4s3)c2c1 | 11.92% | 19.06% | 28.32% | 4.12 mm | 8.3 mm | 10 mm | 4.24 mm | 8.1 mm | 10.4 mm | 4.72 mm | 8.49 mm | 12.9 mm | 4.9 mm | 8.42 mm | 12.3 mm | 4.92 mm | 8.18 mm | 13.7 mm | 4.82 mm | 8.39 mm | zone of inhibition at 30 µg/mL (Staphylococcus aureus [21]): 13.6 mm; inhibition in vivo at 20 mg/kg (Rattus norvegicus [22]): 4.11%; inhibition in vivo at 20 mg/kg (Rattus norvegicus [23]): 11.6%; inhibition in vivo at 20 mg/kg (Rattus norvegicus [24]): 19.1%; inhibition in vivo at 20 mg/kg (Rattus norvegicus [25]): 29.6%
4 | Cc1occc1-c1nnc2sc(-c3cc(-c4ccccc4)nc4ccccc34)nn12 | 4.86% | 14.48% | 21.1% | 6.27 mm | 14.8 mm | 19.4 mm | 5.92 mm | 11 mm | 17.7 mm | 7.64 mm | 13.2 mm | 17.4 mm | 7.12 mm | 12 mm | 17.3 mm | 6.16 mm | 11.8 mm | 16.9 mm | 6.18 mm | 12.7 mm | zone of inhibition at 30 µg/mL (Staphylococcus aureus [21]): 17.5 mm; inhibition in vivo at 20 mg/kg (Rattus norvegicus [22]): 11.8%; inhibition in vivo at 20 mg/kg (Rattus norvegicus [23]): 14.5%; inhibition in vivo at 20 mg/kg (Rattus norvegicus [24]): 16.4%; inhibition in vivo at 20 mg/kg (Rattus norvegicus [25]): 24.4%
5 | Cc1occc1-c1nnc2n1NC(c1ccc[nH]1)S2 (stereo not given) | 7.14% | 17.45% | 23% | 5.24 mm | 9.16 mm | 14.8 mm | 5.1 mm | 9.42 mm | 13.2 mm | 5.11 mm | 8.42 mm | 15.7 mm | 6.67 mm | 12.3 mm | 14.7 mm | 5.33 mm | 10.7 mm | 16.3 mm | 4.6 mm | 8.12 mm | zone of inhibition at 30 µg/mL (Staphylococcus aureus [21]): 12.3 mm; inhibition in vivo at 20 mg/kg (Rattus norvegicus [22]): 13.7%; inhibition in vivo at 20 mg/kg (Rattus norvegicus [23]): 18.2%; inhibition in vivo at 20 mg/kg (Rattus norvegicus [24]): 20.3%; inhibition in vivo at 20 mg/kg (Rattus norvegicus [25]): 22.7%
6 | COc1ccc(Cl)c(-c2nnc3sc(Cc4c[nH]c5ccccc45)nn23)c1 | 19.48% | 28.32% | 34.24% | 5.86 mm | 9.48 mm | 12.5 mm | 5.1 mm | 10.1 mm | 12.9 mm | 4.78 mm | 8.12 mm | 12.4 mm | 4.12 mm | 8.16 mm | 12.2 mm | 4.33 mm | 7.6 mm | 12.3 mm | 4.8 mm | 7.59 mm | zone of inhibition at 30 µg/mL (Staphylococcus aureus [21]): 12.6 mm; inhibition in vivo at 20 mg/kg (Rattus norvegicus [22]): 8.8%; inhibition in vivo at 20 mg/kg (Rattus norvegicus [23]): 16.5%; inhibition in vivo at 20 mg/kg (Rattus norvegicus [24]): 21.4%; inhibition in vivo at 20 mg/kg (Rattus norvegicus [25]): 34.7%
7 | Cc1occc1-c1nnc2n1NC(c1ccc([N+](=O)[O-])o1)S2 (stereo not given) | 5.34% | 15.68% | 26.85% | 5.89 mm | 11.1 mm | 15.8 mm | 5.48 mm | 10.4 mm | 15.3 mm | 5.78 mm | 11 mm | 16.9 mm | 6.12 mm | 11.8 mm | 17.1 mm | 6.25 mm | 11.5 mm | 17.2 mm | 6.11 mm | 11.5 mm | zone of inhibition at 30 µg/mL (Staphylococcus aureus [21]): 17.5 mm; inhibition in vivo at 20 mg/kg (Rattus norvegicus [22]): 15.6%; inhibition in vivo at 20 mg/kg (Rattus norvegicus [23]): 18.1%; inhibition in vivo at 20 mg/kg (Rattus norvegicus [24]): 22.8%; inhibition in vivo at 20 mg/kg (Rattus norvegicus [25]): 24.9%
8 | COc1ccc(Cc2nnc3n2NC(c2ccc([N+](=O)[O-])o2)S3)cc1OC (stereo not given) | 2.83% | 10.3% | 22.66% | 5.43 mm | 10.9 mm | 14.8 mm | 5.21 mm | 9.64 mm | 14.3 mm | 5.16 mm | 10 mm | 15 mm | 4.42 mm | 7.88 mm | 13.1 mm | 4.92 mm | 8.49 mm | 13.5 mm | 5.1 mm | 8.37 mm | zone of inhibition at 30 µg/mL (Staphylococcus aureus [21]): 14 mm; inhibition in vivo at 20 mg/kg (Rattus norvegicus [22]): 14.5%; inhibition in vivo at 20 mg/kg (Rattus norvegicus [23]): 17.6%; inhibition in vivo at 20 mg/kg (Rattus norvegicus [24]): 21.4%; inhibition in vivo at 20 mg/kg (Rattus norvegicus [25]): 23.7%

Reference: ChEMBL document CHEMBL1147862, “Studies on synthesis and pharmacological activities of 3,6-disubstituted-1,2,4-triazolo[3,4-b]-1,3,4-thiadiazoles and their dihydro analogues” (2007)
